Experiments:
[1] = Ratio of CC50 to that EC50 in mock infected cells; assay type: functional
Procedure, shortened: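 Selectivity index is the ratio of CC50 (mock-infected MT-4 viability, MTT, 4 days) to EC50 (protection of HIV-1 IIIB-infected MT-4 cells, MTT, 4 days), both from parallel assays.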

MT4 [2] = test: Effective dose required to achieve protection of MT-4 cells from Y181C HIV-1 induced cytopathogenicity; assay type: functional, cell-based; details: Homo sapiens
Procedure, shortened: (§1)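 MT-4 cells (1 × 10^4/well) in RPMI 1640 with 10% FCS, infected with 100 CCID50 of HIV-1 (IIIB wild type or Y181C), compounds from DMSO stock diluted in medium at various concentrations. After 4 days at 37 °C, viable cells counted by MTT. EC50 is the dose giving 50% protection from virus cytopathicity. Mean of at least two experiments.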

MT4 [3] = test: Cytotoxic concentration required to reduce the viability of mock-infected MT-4 cells; assay type: functional; details: Homo sapiens
Procedure, shortened: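 Mock-infected MT-4 cells, 1 × 10^4 per well, were exposed to graded compound concentrations in parallel with the antiviral assay. Compounds came from 200 mM DMSO stocks diluted into medium. After 4 days at 37 °C, viability was measured by MTT. The value is the dose reducing viability by 50%, as a mean of at least two experiments.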

[4] = biological target: Human immunodeficiency virus type 1 reverse transcriptase (Human immunodeficiency virus 1, UniProt Q72547); test: Inhibitory concentration required to inhibit the HIV-1 reverse transcriptase activity
Procedure, shortened: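 Purified recombinant HIV-1 RT, RNA-dependent polymerase activity. Template/primer poly(rC)-oligo(dG)12–18 at 0.5 OD260 unit/mL, with [3H]dGTP. Incubated 30 min at 37 °C, then acid-insoluble radioactivity counted on glass fiber filters. IC50 is the dose halving activity. Mean of at least two experiments.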

[5] = Ratio of wild type IIIB to that of Y181C HIV-1 induced cytopathogenicity; assay type: functional
MT4 [6] = test: Effective dose required to achieve protection of MT-4 cells from HIV-1 induced cytopathogenicity; assay type: functional, cell-based; details: Homo sapiens
Procedure, shortened: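 MT-4 cells (RPMI 1640, 10% FCS, 37 °C, 5% CO2), 1 × 10^4 per well, were infected with 100 CCID50 of HIV-1 IIIB in the presence of graded compound concentrations. Compounds came from 200 mM DMSO stocks diluted into medium. After 4 days at 37 °C, viable cells were counted by MTT. The value is the dose giving 50% protection, as a mean of at least two experiments.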

MT4 [7] = test: Effective dose required to achieve protection of MT-4 cells from wild type IIIB HIV-1 induced cytopathogenicity; assay type: functional, cell-based; details: Homo sapiens; procedure, shortened: as §1

Compound	Selectivity index [1]	EC50 (MT4 [2]) [nM]	CC50 (MT4 [3]) [nM]	IC50 [4] [nM]	Ratio [5]	EC50 (MT4 [6]) [nM]	EC50 (MT4 [7]) [nM]
Cc1c(C(C)c2c(F)cccc2F)nc(NC2CCCC2)[nH]c1=O (stereo not drawn)	4500	160	90000	35	5.3	20	30
CC(c1cc(=O)[nH]c(NC2CCCC2)n1)c1c(F)cccc1F (stereo not drawn)	3500		76000	40		30	
Cc1c(Cc2c(F)cccc2F)nc(SC2CCCC2)[nH]c1=O	> 2500		> 200000				
Cc1ccnc2c1NC(=O)c1cccnc1N2C1CC1 [NEVIRAPINE]		> 30000			> 81		
CC(c1cc(=O)[nH]c(SC2CCCC2)n1)c1c(F)cccc1F (stereo not drawn)	>6666		> 200000	30		30	
O=c1cc(Cc2c(F)cccc2F)nc(NC2CCCC2)[nH]1	>2222		> 200000	70		90	
CCOCn1c(Cc2ccccc2)c(C(C)C)c(=O)[nH]c1=O [EMIVIRINE]	6666		200000				
O=c1cc(Cc2c(F)cccc2F)nc(SC2CCCC2)[nH]1	>2500		> 200000				
O=C1Nc2ccc(Cl)cc2[C@@](C#CC2CC2)(C(F)(F)F)O1					6		
Cc1c(Cc2c(F)cccc2F)nc(NC2CCCC2)[nH]c1=O	>10000		> 200000	30		20	
Cc1c(C(C)c2c(F)cccc2F)nc(SC2CCCC2)[nH]c1=O (stereo not drawn)	>33333	200	> 200000		13	6	15

— ChEMBL document CHEMBL1148289, “Computer-aided design, synthesis, and anti-HIV-1 activity in vitro of 2-alkylamino-6-[1-(2,6-difluorophenyl)alkyl]-3,4-dihydro-5-alkylpyrimidin-4(3H)-ones as novel potent non-nucleoside reverse transcriptase inhibitors, also active against the Y181C variant” (J Med Chem, 2004)
